Experiments:
[1] = Metal chelation assay, UV–vis spectroscopy; type: physicochemical; conditions: compound 30 μM, ZnSO4 30 μM, ethanol
Procedure, shortened: (§1)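 Test compound and metal salt (CuSO4, ZnSO4 or FeSO4) mixed in ethanol, both at 30 μM final, and incubated 30 min at room temperature. UV-vis spectra were recorded from 200 to 600 nm for the compound alone, the metal alone and the mixture. Spectra of metal alone and compound alone were subtracted from the mixture spectrum to give the difference spectrum attributed to complex formation.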

hBuChE = hBuChE (Homo sapiens, UniProt P06276); test: In vitro BuChE inhibition assay; type: biochemical; conditions: for IC50: BuChE IC50 ± SD, modified Ellman method
Sequence of hBuChE (P06276 29-602): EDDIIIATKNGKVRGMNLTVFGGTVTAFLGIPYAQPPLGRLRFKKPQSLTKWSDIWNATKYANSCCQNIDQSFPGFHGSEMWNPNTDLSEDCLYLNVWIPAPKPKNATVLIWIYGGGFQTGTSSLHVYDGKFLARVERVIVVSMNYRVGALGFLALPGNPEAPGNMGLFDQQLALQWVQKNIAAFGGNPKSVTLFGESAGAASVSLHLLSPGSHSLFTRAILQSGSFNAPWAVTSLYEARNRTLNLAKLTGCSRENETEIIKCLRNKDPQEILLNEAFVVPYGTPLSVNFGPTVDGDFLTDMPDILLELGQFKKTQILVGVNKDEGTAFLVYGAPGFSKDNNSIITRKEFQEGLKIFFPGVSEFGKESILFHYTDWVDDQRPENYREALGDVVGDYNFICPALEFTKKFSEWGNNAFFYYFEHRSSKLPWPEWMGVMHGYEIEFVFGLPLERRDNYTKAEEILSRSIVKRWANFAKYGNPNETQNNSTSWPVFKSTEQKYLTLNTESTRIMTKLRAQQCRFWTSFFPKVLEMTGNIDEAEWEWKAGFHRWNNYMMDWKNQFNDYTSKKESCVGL

[2] = Metal chelation assay, UV–vis spectroscopy; type: physicochemical; conditions: compound 30 μM, CuSO4 30 μM, ethanol
Procedure, shortened: as §1

hMAO-B = molecular target: T1, hMAO-B (Homo sapiens, UniProt P27338); test: biochemical; type: biochemical
T1 sequence (P27338 1-520): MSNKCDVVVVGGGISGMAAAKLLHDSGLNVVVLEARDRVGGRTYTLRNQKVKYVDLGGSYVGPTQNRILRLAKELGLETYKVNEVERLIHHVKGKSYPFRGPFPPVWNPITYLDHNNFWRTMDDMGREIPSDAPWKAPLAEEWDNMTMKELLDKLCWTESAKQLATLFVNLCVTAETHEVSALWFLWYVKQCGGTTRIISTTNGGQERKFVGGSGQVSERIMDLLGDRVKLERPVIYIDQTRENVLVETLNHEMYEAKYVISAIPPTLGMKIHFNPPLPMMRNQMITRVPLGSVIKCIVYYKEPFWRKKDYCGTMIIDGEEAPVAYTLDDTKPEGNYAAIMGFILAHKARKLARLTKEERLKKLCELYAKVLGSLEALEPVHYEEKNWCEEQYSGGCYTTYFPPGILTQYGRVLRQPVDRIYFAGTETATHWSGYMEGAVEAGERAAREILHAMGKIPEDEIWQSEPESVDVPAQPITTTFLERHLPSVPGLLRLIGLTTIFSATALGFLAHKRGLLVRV

hAChE = hAChE (Homo sapiens, UniProt P22303); test: In vitro AChE inhibition assay; type: biochemical; conditions: for IC50: in vitro AChE inhibition IC50 ± SD, Ellman method, n = 3
Sequence of hAChE (P22303 32-614): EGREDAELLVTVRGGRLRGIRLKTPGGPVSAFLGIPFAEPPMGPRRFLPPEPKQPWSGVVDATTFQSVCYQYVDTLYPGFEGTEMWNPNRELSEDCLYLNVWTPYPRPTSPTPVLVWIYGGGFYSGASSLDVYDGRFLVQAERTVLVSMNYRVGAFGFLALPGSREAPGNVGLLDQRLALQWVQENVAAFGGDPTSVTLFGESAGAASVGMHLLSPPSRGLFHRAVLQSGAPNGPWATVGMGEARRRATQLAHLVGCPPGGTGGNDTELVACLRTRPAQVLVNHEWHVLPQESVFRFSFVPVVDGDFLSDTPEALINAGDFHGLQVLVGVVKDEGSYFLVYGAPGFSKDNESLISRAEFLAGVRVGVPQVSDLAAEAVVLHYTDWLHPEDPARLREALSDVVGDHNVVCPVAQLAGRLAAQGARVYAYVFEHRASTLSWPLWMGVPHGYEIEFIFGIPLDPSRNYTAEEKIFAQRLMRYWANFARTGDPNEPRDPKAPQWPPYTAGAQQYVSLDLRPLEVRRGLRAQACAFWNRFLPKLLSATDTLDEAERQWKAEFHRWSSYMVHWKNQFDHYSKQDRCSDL

[3] = In vitro neurotoxicity MTT assay; type: cell-based; conditions: human, SH-SY5Y neuroblastoma cells
Aβ1–42 = Aβ1–42 (Homo sapiens, UniProt P05067); test: Self-induced Aβ1–42 aggregation inhibition; type: biochemical; conditions: for IC50: Aβ1–42 aggregation inhibition IC50, self-induced aggregation; for inhibition at 10 µM: read-out: Aβ1–42 (% inhibition at 10 μM)
Sequence of Aβ1–42 (P05067 672-713): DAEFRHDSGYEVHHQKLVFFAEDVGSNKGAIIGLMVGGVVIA

HepG2 cell line = test: In vitro hepatotoxicity MTT assay; conditions: ratio of hepatotoxicity IC50 to AChE IC50
[4] = In vitro hepatotoxicity MTT assay; conditions: human
[5] = Metal chelation assay, UV–vis spectroscopy; type: physicochemical; conditions: compound 30 μM, FeSO4 30 μM, ethanol
Procedure, shortened: as §1

BACE-1 = BACE-1 (Homo sapiens, UniProt P56817); test: β-Secretase inhibition assay; type: biochemical; conditions: BACE-1 IC50 ± SD
Sequence of BACE-1 (P56817 46-501): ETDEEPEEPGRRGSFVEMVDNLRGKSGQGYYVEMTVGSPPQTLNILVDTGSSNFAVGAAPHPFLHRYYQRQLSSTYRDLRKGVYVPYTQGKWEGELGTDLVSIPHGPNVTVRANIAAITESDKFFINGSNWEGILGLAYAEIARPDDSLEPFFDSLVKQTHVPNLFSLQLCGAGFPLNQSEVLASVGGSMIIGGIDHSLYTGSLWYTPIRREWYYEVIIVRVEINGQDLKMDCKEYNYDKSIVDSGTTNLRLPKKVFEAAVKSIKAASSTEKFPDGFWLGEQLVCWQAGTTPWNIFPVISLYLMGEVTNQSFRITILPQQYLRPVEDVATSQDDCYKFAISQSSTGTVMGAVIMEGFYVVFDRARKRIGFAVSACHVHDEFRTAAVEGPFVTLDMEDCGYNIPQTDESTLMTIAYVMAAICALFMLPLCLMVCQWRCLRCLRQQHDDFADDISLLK

SMILES | UV–vis spectral change on addition of ZnSO4 (metal chelation) [1] | BuChE SI (selectivity index) = IC50 of AChE/IC50 of BuChE (hBuChE) | IC50 (hBuChE) | UV–vis spectral change on addition of CuSO4 (metal chelation) [2] | IC50 (hMAO-B) | AChE SI (selectivity index) = IC50 of BuChE/IC50 of AChE (hAChE) | IC50 (hAChE) | IC50 [3] | IC50 (Aβ1–42) | inhibition at 10 µM (Aβ1–42) | safety index ratio (SI) (HepG2 cell line) | IC50 at 24 h [4] | UV–vis spectral change on addition of FeSO4 (metal chelation) [5] | IC50 (BACE-1) | other results
Nc1c2c(nc3c1C(c1ccc(Cl)c(Cl)c1)c1ccc(OCC(=O)c4ccccc4)cc1O3)CCCC2 (centres unmarked) [5i, 2-[11-Amino-12-(3,4-dichlorophenyl)-7,9,10,12-tetrahydro-8H-chromeno[2,3-b]quinolin-3-yl]oxy-1-phenylethan-1-one] | without remarkable shifts | 2.12 | 0.26 ± 0.016 µM | without remarkable shifts | 1.62 ± 0.05 µM | 0.47 | 0.56 ± 0.03 µM | 17.2 ± 0.76 µM | 1.41 ± 0.05 µM | 68% | 200.53 | 113 ± 5.1 µM | hyperchromic effect | 2.12 ± 0.098 µM | fold more active than rivastigmine (BuChE inhibition) (hBuChE): ~4 fold; times better than iproniazid (MAO-B inhibition) (hMAO-B): ~4 times
COc1ccc(S(=O)(=O)Oc2ccc3c(c2)Oc2nc4c(c(N)c2C3c2cccc(OC)c2)CCCC4)cc1 (centres unmarked) [4g, 11-Amino-12-(3-methoxyphenyl)-7,9,10,12-tetrahydro-8H-chromeno[2,3-b]quinolin-3-yl-4-methoxybenzenesulfonate] | slight hypochromic shift | 0.85 | 0.35 ± 0.021 µM | hyperchromic shifts | 12.7 ± 0.43 µM | 1.18 | 0.3 ± 0.01 µM | 86 ± 3.81 µM | 11.7 ± 0.45 µM | 43% | 417.88 | 126 ± 5.3 µM | hyperchromic shifts | 1.46 ± 0.068 µM | 
Nc1c2c(nc3c1C(c1ccc(Cl)c(Cl)c1)c1ccc(OCC(=O)c4ccc(Cl)cc4)cc1O3)CCCC2 (centres unmarked) [5d, 2-[11-Amino-12-(3,4-dichlorophenyl)-7,9,10,12-tetrahydro-8H-chromeno[2,3-b]quinolin-3-yl]oxy-1-(4-chlorophenyl)ethan-1-one] | slight hyperchromic shift | 1.69 | 0.14 ± 0.009 µM | slight hyperchromic shift | 2.42 ± 0.08 µM | 0.59 | 0.25 ± 0.01 µM | 71.1 ± 2.8 µM | 0.74 ± 0.03 µM | 76% | 611.51 | 154 ± 6.2 µM | noticeable optical shift | 0.44 ± 0.021 µM | fold more active than rivastigmine (BuChE inhibition) (hBuChE): 5 fold; times better than iproniazid (MAO-B inhibition) (hMAO-B): ~3 times; times more active than curcumin (Aβ aggregation inhibition) (Aβ1–42): 8 fold
COc1cccc2c1C(=O)c1c(O)c3c(c(O)c1C2=O)C[C@@](O)(C(=O)CO)C[C@@H]3O[C@H]1C[C@H](N)[C@H](O)[C@H](C)O1 [Doxorubicin, reference compound] |  |  |  |  |  |  |  |  |  |  |  | 4.5 ± 0.2 µM |  |  | 
Nc1c2c(nc3ccccc13)CCCC2 [Tacrine, reference compound] |  |  |  |  |  |  |  |  |  |  |  | 17.5 ± 1.1 µM |  |  | 
COc1cc(/C=C/C(=O)CC(=O)/C=C/c2ccc(O)c(OC)c2)ccc1O [Curcumin, reference compound] |  |  |  |  |  |  |  |  |  | 44% |  |  |  |  | 
COc1ccccc1C1c2ccc(OS(=O)(=O)c3ccccc3)cc2Oc2nc3c(c(N)c21)CCCC3 (centres unmarked) [4t, 11-Amino-12-(2-methoxyphenyl)-7,9,10,12-tetrahydro-8H-chromeno[2,3-b]quinolin-3-yl-benzenesulfonate] |  |  |  |  |  |  | 24 ± 1.21 µM |  |  |  |  |  |  |  | 
Nc1c2c(nc3c1C(c1ccc(Cl)c(Cl)c1)c1ccc(OS(=O)(=O)c4ccccc4)cc1O3)CCCC2 (centres unmarked) [4s, 11-Amino-12-(3,4-dichlorophenyl)-7,9,10,12-tetrahydro-8H-chromeno[2,3-b]quinolin-3-yl-benzenesulfonate] |  |  |  |  |  |  | 9.69 ± 0.49 µM |  |  |  |  |  |  |  | 
COc1ccccc1C1c2ccc(OCC(=O)c3ccc(Cl)cc3)cc2Oc2nc3c(c(N)c21)CCCC3 (centres unmarked) [5e, 2-[11-Amino-12-(2-methoxyphenyl)-7,9,10,12-tetrahydro-8H-chromeno[2,3-b]quinolin-3-yl]oxy-1-(4-chlorophenyl)ethan-1-one] |  |  |  |  |  |  | 0.75 ± 0.04 µM |  |  |  |  |  |  |  | 

Source: paper PMC10373466 (ACS Omega, 2023)
